From ChEMBL document CHEMBL1811823, “Quinazolinone linked pyrrolo[2,1-c][1,4]benzodiazepine (PBD) conjugates: Design, synthesis and biological evaluation as potential anticancer agents” (2010)

How the values were obtained:
[1] = system: SiHa; assay: Growth inhibition of human SiHa cells after 48 hrs by SRB assay; type: functional
How it was run: (§1)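 SRB assay with 48 h continuous exposure. Cells were grown in RPMI 1640 with 10% FBS and 2 mM L-glutamine and preincubated 24 h at 37 °C, 5% CO2. Compounds were tested at four concentrations (0.1, 1, 10, 100) in triplicate wells. Cells were fixed with cold TCA (10% final) for 60 min at 4 °C, stained 20 min with 0.4% SRB in 1% acetic acid, and the dye eluted with 10 mM Tris. A540 was read against a 690 nm reference. Percent growth is relative to control wells on each plate.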

[2] = system: COLO 205; assay: Growth inhibition of human COLO205 cells after 48 hrs by SRB assay; type: functional; conditions: COLO 205, 48 h
How it was run: (§2)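 Cells grown in RPMI 1640 with 10% FBS and 2 mM L-glutamine, plated at densities set by doubling time, pre-incubated 24 h at 37 °C/5% CO2. Drug tested at 0.1, 1, 10 and 100 µM in triplicate wells for 48 h continuous exposure. Cells fixed with cold TCA (final 10%) 60 min at 4 °C, stained with 0.4% SRB, dye eluted in 10 mM Tris. Absorbance read at 540 nm (690 nm reference); percent growth calculated relative to control wells.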

[3] = system: ZR-75-1; assay: Growth inhibition of human ZR-75-1 cells after 48 hrs by SRB assay; type: functional; conditions: ZR-75-1, 48 h; how it was run: as §1
[4] = system: PC-3; assay: Growth inhibition of human PC3 cells after 48 hrs by SRB assay; type: functional; conditions: PC-3, 48 h; how it was run: as §2
[5] = system: A2780; assay: Growth inhibition of human A2780 cells after 48 hrs by SRB assay; type: functional; conditions: A2780, 48 h; how it was run: as §2
[6] = Growth inhibition of human Gurav cells after 48 hrs by SRB assay; type: functional; how it was run: as §2
[7] = system: HOP-62; assay: Growth inhibition of human HOP62 cells after 48 hrs by SRB assay; type: functional; conditions: HOP-62, 48 h; how it was run: as §2
[8] = system: KB; assay: Growth inhibition of human KB cells after 48 hrs by SRB assay; type: functional; how it was run: as §2
[9] = Growth inhibition of human DWD cells after 48 hrs by SRB assay; type: functional; how it was run: as §2
[10] = system: A549; assay: Growth inhibition of human A549 cells after 48 hrs by SRB assay; type: functional; conditions: A549, 48 h; how it was run: as §2
[11] = system: Nucleic Acid; assay: Binding affinity to calf thymus DNA assessed as change in melting temperature at 20 uM at pH 7 incubated for 18 hrs at 37 degC by thermal denaturation assay; type: nucleic-acid assay; conditions: Bos taurus
How it was run: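 CT-DNA (100 µM in phosphate) with 20 µM ligand, 1:5 [PBD]/[DNA], in 10 mM sodium phosphate/1 mM Na2EDTA buffer pH 7.00. Ligand added from methanol solution; incubated at 37 °C for 0 or 18 h. A260 monitored while heating 1 °C/min over 40–90 °C. Tm taken from d(A260)/dT maxima; ΔTm = Tm(DNA+PBD) − Tm(DNA alone). Values are means of at least three determinations, corrected for methanol cosolvent.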

[12] = system: MCF7; assay: Growth inhibition of human MCF7 cells after 48 hrs by SRB assay; type: functional; conditions: MCF7, 48 h; how it was run: as §2

Row | Structure (SMILES) | GI50 [1] [nM] | GI50 [2] [nM] | GI50 [3] [nM] | GI50 [4] [nM] | GI50 [5] [nM] | GI50 [6] [nM] | GI50 [7] [nM] | GI50 [8] [nM] | GI50 [9] [nM] | GI50 [10] [nM] | ΔTm [11] [°C] | GI50 [12] [nM]
1 | COc1cc2c(cc1OCCCCOc1ccc3nc(C)n(-c4ccc(Cl)cc4Cl)c(=O)c3c1)N=C[C@@H]1CCCN1C2=O | 180 | 170 | 170 | 180 | 150 | 170 | 180 | 160 | 150 | 180 | 2.3 | 140
2 | COc1cc2c(cc1OCCCCOc1ccc3nc(C)n(-c4ccc(I)cc4C)c(=O)c3c1)N=C[C@@H]1CCCN1C2=O | 180 | 170 | 160 | 170 | 150 | 170 | 170 | 150 | 150 | 170 | 2 | 120
3 | COc1cc2c(cc1OCCCCOc1ccc(-n3c(/C=C/c4ccccc4)nc4ccccc4c3=O)cc1)N=C[C@@H]1CCCN1C2=O | 2190 | 2230 | 160 | 1910 | 160 | 1930 | 2330 | 2070 | 160 | 2390 | 2.3 | 
4 | COc1cc2c(cc1OCCCCCOc1ccc3nc(C)n(-c4ccc(F)cc4)c(=O)c3c1)N=C[C@@H]1CCCN1C2=O | 190 | 150 | 160 | 170 | 140 | 130 | 180 | 150 | 150 | 130 | 2.2 | 150
5 | COc1cc2c(cc1OCCCOc1ccc(-n3c(/C=C/c4ccccc4)nc4ccccc4c3=O)cc1)N=C[C@@H]1CCCN1C2=O | 2000 | 2120 | 160 | 160 | 140 | 1850 | 2150 | 1780 | 140 | 1880 | 2 | 2030
6 | COc1cc2c(cc1OCCCCOc1ccc(-n3c(C)nc4ccccc4c3=O)cc1)N=C[C@@H]1CCCN1C2=O | 1900 | 1810 | 170 | 170 | 1650 | 1950 | 1950 | 1980 | 1600 | 1930 | 2.1 | 2300
